MEKK2mut PB1 HTS = signal of MEK5 binding to mutant human MEKK2 PB1 domain. bead flow cytometry, Alexa488-MEK5 binding to MEKK2 mutant. percent response, % at 10 µM. actives 0.35% (n = 290,000). AID 1530; in the data active means percent response above about 24%, passing the limit was not always enough
VIM-2 inh = blocks Pseudomonas aeruginosa VIM-2 metallo-beta-lactamase. purified VIM-2, nitrocefin hydrolysis, epi-absorbance fluorescence. inhibition, % at 5.6 µM. actives 0.89% (n = 290,000);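 active means inhibition above the mean of all tested compounds plus 3 SD, cutoff set per screening run, cut at about 7.5% in these data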;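 further: red hydrolysis product quenches plate fluorescence so inhibitors raise well fluorescence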
MEKK3 PB1 HTS = MEKK3-MEK5 PB1 interaction, increase or decrease; Q99759; bead-based flow cytometry, Alexa488-MEK5 binding to MEKK3; actives lie on both sides; 0 = blocked by unlabeled MEK5, 100 = vehicle; binding response (% of control), % at 10 µM; actives 1.4% (n = 290,000); AID 1529;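 active means binding response more than 3 SD above or below the average of its plate-row segment, actives on both sides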;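 further: Alexa488 bead fluorescence after subtracting the streptavidin-only scavenger bead signal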
Target sequence (Q99759 whole entry, looked up): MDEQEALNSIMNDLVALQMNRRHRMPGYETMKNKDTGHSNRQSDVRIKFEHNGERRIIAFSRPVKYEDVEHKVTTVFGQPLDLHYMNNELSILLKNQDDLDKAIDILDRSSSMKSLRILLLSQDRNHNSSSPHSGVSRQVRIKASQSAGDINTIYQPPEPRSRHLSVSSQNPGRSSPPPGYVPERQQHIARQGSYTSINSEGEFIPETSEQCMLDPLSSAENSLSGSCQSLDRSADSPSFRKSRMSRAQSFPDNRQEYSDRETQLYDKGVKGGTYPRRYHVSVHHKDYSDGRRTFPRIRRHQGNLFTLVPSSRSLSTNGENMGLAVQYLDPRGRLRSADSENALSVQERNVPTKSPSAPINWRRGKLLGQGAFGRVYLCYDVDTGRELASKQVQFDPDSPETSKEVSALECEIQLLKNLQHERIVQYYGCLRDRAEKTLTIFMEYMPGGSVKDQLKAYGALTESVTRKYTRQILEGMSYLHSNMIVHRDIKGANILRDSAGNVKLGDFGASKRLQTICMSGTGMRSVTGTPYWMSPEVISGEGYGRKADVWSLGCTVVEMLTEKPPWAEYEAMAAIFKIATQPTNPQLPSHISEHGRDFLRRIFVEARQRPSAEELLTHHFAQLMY
IMP-1 inh = inhibitors of Pseudomonas aeruginosa IMP-1 metallo-beta-lactamase; purified IMP-1, nitrocefin hydrolysis, epi-absorbance fluorescence; inhibition, % at 5.6 µM; actives 0.45% (n = 290,000); AID 1556;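 active means inhibition above the mean plus 3 SD of all compounds in the same screening run, cut at about 4.5% in these data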
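System: purified recombinant IMP-1 beta-lactamase. Medium: Zinc- and detergent-supplemented HEPES buffer, pH 7.1. Compound: one 5.6 µM dose […]. Schedule: 15 min preincubation plus 25 min reaction at 25 °C. Technique: Epi-absorbance fluorescence, 480 nm excitation, 530 nm emission.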
MEKK2 WT-MEK5 = raises or lowers MEK5 binding to wildtype human MEKK2 PB1 domain | Q9Y2U5 | binding response (% of control), % at 10 µM | bead flow cytometry, Alexa488-MEK5 binding to MEKK2 WT; actives lie on both sides | actives 1.1% (n = 290,000); in the data active means binding response below about 67% or above about 130%
MEKK2wt confirm = raises or lowers MEK5 binding to wildtype human MEKK2, retest. shares compounds with MEKK3 PB1 HTS. binding response (% of control), % at 10 µM. bead flow cytometry, Alexa488-MEK5 binding to MEKK2 WT; actives lie on both sides. actives 2.4% (n = 5,900). AID 1892; in the data active means binding response below about 16% or above about 210%; inactive means in between
MEKK2mut-MEK5 = signal of MEK5 binding to mutant human MEKK2, retest; shares compounds with MEKK3 PB1 HTS; bead flow cytometry, Alexa488-MEK5 binding to MEKK2 mutant; percent response, % at 10 µM; actives 2% (n = 5,900); AID 1893; in the data active means percent response mostly above about 71%, no sharp cut-off; inactive means mostly below about 38%;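 further: higher means compound restores mutant binding toward wildtype level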
MEKK3-MEK5 inh = MEKK3-MEK5 PB1 inhibition, single concentration confirmation; actives 1.8% (n = 5,900); bead flow cytometry, Alexa488-MEK5 binding to MEKK3; active compounds read low; shares compounds with MEKK3 PB1 HTS; binding response (% of control), % at 10 µM;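 active means binding response below 72% of control, or above a set upper limit, though filed actives all read lower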;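 further: lower values mean stronger disruption of MEK5 binding to MEKK3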
A number is an active result; . = inactive; / = not tested or not shown; [ ] = remark or other dose. Sampled rows, rich in hits. Any-hit rate of the full collection: about 3.4%.

SMILES | MEKK2mut PB1 HTS | VIM-2 inh | MEKK3 PB1 HTS | IMP-1 inh | MEKK2 WT-MEK5 | MEKK2wt confirm | MEKK2mut-MEK5 | MEKK3-MEK5 inh
Cc1nn(C)cc1C(N)=O | . | . | . | . | . | / | / | /
COc1ccc2c(c1)C(c1cccs1)=NNC(c1ccncc1)=N2 | . | . | . | . | . | / | / | /
N#CC1=C(N)C(C#N)(C#N)[C@H](c2c(F)cccc2F)[C@H]2CC3(CC=C12)OCCO3 | . | . | . | . | . | / | / | /
CCOC(=O)C1=C(c2ccccc2)NC(N)=NC1c1ccc(OCc2ccc(Cl)cc2)c(OC)c1 (configuration not stated) | 82 | . | . | . | 248 | 251 | 121 | .
CCOc1ccc(S(=O)(=O)Nc2ccccc2C(=O)N2CCCC2)cc1 | . | . | . | . | . | / | / | /
COc1cc(CN2CCSCC2)c([N+](=O)[O-])cc1OC | . | . | . | . | . | / | / | /
Cc1ccc(-c2c[n+](CC(=O)Nc3nc(-c4ccccc4)cs3)c3n2CCC3)cc1 | . | . | . | . | 183 | . | . | .
O=C(Cn1nc(-c2ccco2)ccc1=O)Nc1cc(C(F)(F)F)ccc1Cl | . | . | . | . | . | / | / | /
CC(C)Cn1cnc2c(c(-c3ccccc3)c(-c3ccccc3)n2Cc2ccco2)c1=N | . | . | . | . | 134 | . | . | .
CCOc1cc(-c2nc(-c3ccncc3)no2)cc(OCC)c1OCC | . | . | . | . | . | / | / | /
O=C(c1ccc(Br)cc1)N1CCCC1 | . | . | . | . | . | / | / | /
CSc1cccc(NC(=S)NN(C)C)c1 | . | . | 68.0[inhibitor] | . | 60.0[inhibitor] | . | . | .
N=c1c2c(-c3ccccc3)c(-c3ccccc3)n(Cc3ccco3)c2ncn1CCCn1ccnc1 | . | . | . | . | . | / | / | /
Cc1ccc(NC(=O)CCCN2C(=O)c3cccc4cccc(c34)C2=O)cc1 | . | . | 145 | . | . | . | . | .
CCOC(=O)c1[nH]c2ccccc2c1NC(=O)NC1CCCCC1 | . | . | . | . | . | / | / | /
Clc1ccccc1-c1nc2ccccc2c2nc3ccccc3n12 | . | . | 134.0 | . | . | . | . | .
CCOC(=O)CSc1n[nH]c(=O)n1CCc1ccccc1 | . | . | . | . | . | / | / | /
CCCC(=O)Nc1c(C)nn(C(=O)CCC)c1C | . | . | . | . | . | / | / | /
CC(=O)Oc1ccc(C(=O)[C@H]2[C@H]3C(=O)N(c4cccc5ccccc45)C(=O)[C@H]3[C@@H]3C=CC=NN32)cc1 | . | . | 179 | . | . | . | . | .
COCCN1C(=O)/C(=C2/C(=O)N(CC(=O)Nc3ccccc3Cl)c3ccccc32)SC1=S | . | . | . | . | . | / | / | /
Cc1ccc2nc(-c3ccc(NC(=O)CN4CCN(c5ccccn5)CC4)cc3)sc2c1 | . | . | 130 | . | . | . | . | .
CCn1c(SCC(=O)N/N=C/c2ccc(O)c(OC)c2)nc2ccccc21 | . | . | 163.0 | . | . | . | . | .
CN(c1cccc(Cl)c1)S(=O)(=O)c1cccc(C(=O)Nc2ccc3c(c2)CCC3)c1 | . | . | . | . | . | / | / | /
Cc1cc(Br)ccc1-n1[nH]c(C)c(C=Nc2cccc3nsnc23)c1=O | . | . | . | . | 41[inhibitor] | . | . | .
COCCn1c(SCc2csc(-c3ccccc3)n2)nc2ccccc21 | . | . | . | . | . | / | / | /
SMILES | MEKK2mut PB1 HTS | VIM-2 inh | MEKK3 PB1 HTS | IMP-1 inh | MEKK2 WT-MEK5 | MEKK2wt confirm | MEKK2mut-MEK5 | MEKK3-MEK5 inh
CCOc1ccc(C(=O)C[n+]2cccc3cc(C)ccc32)cc1 | . | . | . | . | . | / | / | /
CCSC1=NCN(CCCC(=O)O)CN1 | . | . | . | . | . | / | / | /
CN1C(=O)Nc2cccc3cccc1c23 | . | . | . | . | . | / | / | /
O=C(Nc1ccccc1)C1=C(c2ccccc2)S(=O)(=O)CCS1(=O)=O | . | . | 6.0[inhibitor] | . | 8.0[inhibitor] | . | . | .
Cn1c(O)c(N=NC(=O)c2cc(-c3cccs3)nc3ccccc23)c2ccccc21 | . | . | 130 | . | . | . | . | .
COc1ccc(/C=N/Nc2ncnc3sc(C)c(C)c23)cc1 | . | . | 133 | . | . | . | . | .
COc1ccc(F)cc1S(=O)(=O)NCc1ccccc1 | . | . | 72.0[inhibitor] | . | . | . | . | .
CCN1C(=O)c2cccc3c(S(=O)(=O)Nc4ncccc4C)ccc1c23 | . | . | 82[inhibitor] | . | . | . | . | .
COc1ccccc1N/C(N)=N/c1nc(C(F)(F)F)cc(=O)[nH]1 | . | . | . | . | . | / | / | /
COc1cccc(C(=O)/C=C/Nc2ccc(S(=O)(=O)Nc3cc(OC)nc(OC)n3)cc2)c1 | . | . | . | . | . | / | / | /
Cc1ccc(C(=O)C[n+]2cccc3cc(C)ccc32)cc1 | / | . | 25[inhibitor] | . | / | . | . | .
CC(C)c1nnc(NC(=O)c2cccs2)s1 | . | . | . | . | . | / | / | /
Cc1ccc(S(=O)(=O)N2CCCCC2)cc1NC(=O)CSc1nncn1-c1ccccc1 | 107 | . | . | . | / | . | . | .
S=C(NCC1CCCO1)NC12CC3CC(CC(C3)C1)C2 (configuration not stated) | . | . | 4.0[inhibitor] | . | 6.0[inhibitor] | . | . | .
CC(=O)N1CC(=O)N(Cc2ccccc2)/C(=C/c2ccccc2)C1=O | . | . | 132 | . | . | . | . | .
COc1ccc(CNC(=S)NCc2ccc(OC(C)C)cc2)cc1 | . | . | . | . | . | / | / | /
CCOc1ccc(C(C)C)cc1S(=O)(=O)n1ccnc1C | . | . | . | . | . | / | / | /
CC(=O)N1c2ccc(S(=O)(=O)N3CCCC3)cc2CC1C(=O)NCc1cccc(F)c1 (configuration not stated) | . | . | . | . | . | / | / | /
